Measurements reported in ChEMBL document CHEMBL3232799, “Design, synthesis and biological evaluation of new 5-nitro benzimidazole derivatives as AT1 antagonists with anti-hypertension activities” (Bioorg Med Chem, 2014).
Active and inactive are the calls of the source. The rule behind the calls is not given here.

What was measured:
Rattus norvegicus [1] = test: Antihypertensive activity in renal hypersensitive Sprague-Dawley rat model assessed as reduction of blood pressure at 10 mg/kg, po measured for 1 to 24 hrs; assay type: functional, organism-based; set-up: dose 10 mg/kg
Method in brief: (§1)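 Renal hypertension induced in Sprague-Dawley rats (250-350 g) by complete ligation of the left renal artery under sodium pentobarbital (40 mg/kg); rats with SBP above 160 mmHg used. Groups of 10. Compound suspended in 0.5% sodium carboxymethyl cellulose and given orally at 5 and 10 mg/kg; vehicle control and losartan 10 mg/kg. Mean blood pressure measured under pentobarbital (40 mg/kg, i.p.) anesthesia.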

Rattus norvegicus [2] = test: Antihypertensive activity in spontaneous hypersensitive […] rat model assessed as reduction of blood pressure at 10 mg/kg, po measured for 1 to 24 hrs; assay type: functional
Method in brief: (§2)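 Spontaneously hypertensive rats (250-300 g), randomized into groups of 10. Compound suspended in 0.5% sodium carboxymethyl cellulose, oral dosing at 5 and 10 mg/kg; vehicle-only negative control and losartan 10 mg/kg positive control. Mean blood pressure recorded under sodium pentobarbital anesthesia (40 mg/kg, i.p.). Significance versus control at p < 0.05 or 0.01.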

[3] = Displacement of [125I]-angiotensin 2 from angiotensin AT1 receptor in VSMC of Sprague-Dawley rat thoracic aorta after 60 mins by gamma-counting; assay type: tissue-based
Method in brief: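 VSMCs explant-cultured from SD rat thoracic aorta (collagenase digestion, DMEM + 15% FBS), passages 3-7. Cells incubated with 0.1 nM 125I-angiotensin II plus compound (final 1e-6 to 1e-12 M), 60 min, 37°C. Nonspecific binding defined with 1 µM AII. Cells washed with PBS, lysed in 0.1 M NaOH, gamma-counted. IC50 from regression of displacement curves; Ki = IC50/(1+[L]/Kd).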

Rattus norvegicus [4] = test: Antihypertensive activity in spontaneous hypersensitive […] rat model assessed as reduction of blood pressure at <5 to 10 mg/kg, po measured for 1 to 24 hrs; assay type: functional, organism-based; set-up: dose 10 mg/kg; method in brief: as §2
Rattus norvegicus [5] = test: Antihypertensive activity in renal hypersensitive Sprague-Dawley rat model assessed as reduction of blood pressure at 5 to 10 mg/kg, po measured for 1 to 24 hrs; assay type: functional, organism-based; method in brief: as §1
Rattus norvegicus [6] = test: Antihypertensive activity in spontaneous hypersensitive […] rat model assessed as duration of reduction of blood pressure at 5 to 10 mg/kg, po; assay type: functional; conditions: dose mg/kg 5-10; method in brief: as §2
Rattus norvegicus [7] = test: Antihypertensive activity in spontaneous hypersensitive […] rat model assessed as reduction of blood pressure at 10 mg/kg, po measured after 4 to 5 hrs; assay type: functional; method in brief: as §2
Rattus norvegicus [8] = test: Antihypertensive activity in spontaneous hypersensitive […] rat model assessed as reduction of blood pressure at 5 mg/kg, po measured after 4 to 5 hrs; assay type: functional; method in brief: as §2

Row | SMILES | IC50 [3] [nM] | Activity (Rattus norvegicus [1]) | Activity (Rattus norvegicus [2]) [mmHg] | Ki [3] [nM] | Activity (Rattus norvegicus [4]) | Activity (Rattus norvegicus [5]) | Time (Rattus norvegicus [6]) [h] | Activity (Rattus norvegicus [7]) [mmHg] | Activity (Rattus norvegicus [8]) [mmHg]
1 | CCc1nc2cc([N+](=O)[O-])ccc2n1Cc1cccc2c1ccn2-c1ccccc1C(=O)O | 4.12 | Active | 30 | 3.04 |  |  |  |  | 
2 | CCCCc1nc2cc([N+](=O)[O-])ccc2n1Cc1ccc2c(ccn2-c2ccccc2C(=O)O)c1 | 5.11 | Active | 32 | 4.89 |  |  |  |  | 
3 | CCCc1nc2cc([N+](=O)[O-])ccc2n1Cc1cccc2c1ccn2-c1ccccc1C(=O)O | 5.43 |  |  | 4.23 | inactive | inactive |  |  | 
4 | CCCCc1nc(Cl)c(CO)n1Cc1ccc(-c2ccccc2-c2nnn[nH]2)cc1 [LOSARTAN] | 3.54 | Active | 31 | 2.53 |  |  |  |  | 
5 | CCCc1nc2cc([N+](=O)[O-])ccc2n1Cc1ccc2c(ccn2-c2ccccc2C(=O)O)c1 | 3.32 | Active | 28 | 2.22 |  |  |  |  | 

Now from value to compound, other results behind:

Row | IC50 [3] [nM] | SMILES | Activity (Rattus norvegicus [1]) | Activity (Rattus norvegicus [2]) [mmHg] | Ki [3] [nM] | Activity (Rattus norvegicus [4]) | Activity (Rattus norvegicus [5]) | Time (Rattus norvegicus [6]) [h] | Activity (Rattus norvegicus [7]) [mmHg] | Activity (Rattus norvegicus [8]) [mmHg]
6 | 15.7 | CCCCCc1nc2cc([N+](=O)[O-])ccc2n1Cc1cccc2c1ccn2-c1ccccc1C(=O)O |  |  | 13.4 | inactive | inactive |  |  | 
7 | 1.03 | CCCCc1nc2cc([N+](=O)[O-])ccc2n1Cc1cccc2c1ccn2-c1ccccc1C(=O)O |  |  | 0.97 |  | Active | 24 | 41 | 30
